In ChEMBL document CHEMBL4138196, “Discovery and structure-activity relationship of novel 4-hydroxy-thiazolidine-2-thione derivatives as tumor cell specific pyruvate kinase M2 activators” (Eur J Med Chem, 2018):

Legend:
[1] = tested on: NCI-H1299; assay: Antiproliferative activity against human H1299 cells after 48 hrs by MTS assay; type: functional, cell-based; details: NCI-H1299, 48 h
In short: (§1)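 Cells grown in RPMI 1640 with 9% FBS at 37°C, 5% CO2. 3000-10000 cells/well were left to attach 12 h, then given compound at five concentrations, or DMSO as vehicle control, for 48 h. MTS was added for 3 h at 37°C and absorbance read at 490 nm. IC50 (50% growth inhibition) was taken from triplicate dose-response curves.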

[2] = tested on: PC-3; assay: Antiproliferative activity against human PC3 cells after 48 hrs by MTS assay; type: functional, cell-based; details: PC-3, 48 h; in short: as §1
[3] = molecular target: Pyruvate kinase PKM (Homo sapiens, UniProt P14618); assay: Activation of N-terminal His -tagged human PKM2 expressed in Escherichia coli BL21 using PEP as substrate measured at 30 secs intervals for between 3 and 6 mins by fluorescent pyruvate kinase-lactate dehydrogenase coupled assay
[4] = tested on: HCT-116; assay: Antiproliferative activity against human HCT116 cells after 48 hrs by MTS assay; type: functional, cell-based; details: HCT-116, 48 h; in short: as §1
[5] = tested on: HeLa; assay: Antiproliferative activity against human HeLa cells after 48 hrs by MTS assay; type: functional, cell-based; in short: as §1
[6] = Antiproliferative activity against HELF after 48 hrs by MTS assay; parameters: species or system Homo sapiens; in short: as §1

Pyruvate kinase PKM, sequence (P14618 whole entry): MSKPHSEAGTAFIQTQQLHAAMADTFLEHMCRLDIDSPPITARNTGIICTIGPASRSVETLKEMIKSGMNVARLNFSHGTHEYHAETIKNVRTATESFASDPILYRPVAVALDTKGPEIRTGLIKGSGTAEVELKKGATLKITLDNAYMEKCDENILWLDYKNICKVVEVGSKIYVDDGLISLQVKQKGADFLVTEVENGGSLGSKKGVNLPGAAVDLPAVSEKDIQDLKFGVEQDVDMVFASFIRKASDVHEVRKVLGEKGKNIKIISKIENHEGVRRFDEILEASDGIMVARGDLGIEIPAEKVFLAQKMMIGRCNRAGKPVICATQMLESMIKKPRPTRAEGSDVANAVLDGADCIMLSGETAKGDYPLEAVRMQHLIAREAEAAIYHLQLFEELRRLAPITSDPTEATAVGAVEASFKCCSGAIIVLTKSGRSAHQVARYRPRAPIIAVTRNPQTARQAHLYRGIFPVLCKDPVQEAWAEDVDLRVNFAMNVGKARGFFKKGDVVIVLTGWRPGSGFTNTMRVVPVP

IC50 [1] [nM]	IC50 [2] [nM]	AC50 [3] [nM]	IC50 [4] [nM]	IC50 [5] [nM]	Compound	IC50 [6] [nM]
2430	2350	520	2110	840	O=S(=O)(Nc1ccc(C2(O)CSC(=S)N2Cc2cccnc2)cc1)c1cccc2cccnc12 (stereo not given)	–
750	700	> 20000	660	470	O=S(=O)(Nc1ccc(C2(O)CSC(=S)N2Cc2ccncc2)cc1)c1ccc2c(c1)OCCO2 (stereo not given)	8310
1620	4510	> 20000	3690	1110	COc1ccc(Cl)cc1S(=O)(=O)Nc1ccc(C2(O)CSC(=S)N2Cc2cccnc2)cc1 (stereo not given)	–
1750	1330	> 20000	1650	940	Cc1cc(C)c(S(=O)(=O)Nc2ccc(C3(O)CSC(=S)N3Cc3cccnc3)cc2)c(C)c1 (stereo not given)	–
1200	940	> 20000	2180	440	Cc1ccc(S(=O)(=O)Nc2ccc(C3(O)CSC(=S)N3Cc3cccnc3)cc2)cc1 (stereo not given)	–
1680	1110	6250	1730	1140	Cc1cccc(S(=O)(=O)Nc2ccc(C3(O)CSC(=S)N3Cc3cccnc3)cc2)c1 (stereo not given)	–
810	1520	> 20000	1650	460	O=S(=O)(Nc1ccc(C2(O)CSC(=S)N2Cc2cccnc2)cc1)c1ccc2ccccc2c1 (stereo not given)	8050
1250	2200	> 20000	1560	860	CS(=O)(=O)Nc1ccc(C2(O)CSC(=S)N2Cc2cccnc2)cc1 (stereo not given)	–
790	1330	7070	770	450	O=S(=O)(Nc1ccc(C2(O)CSC(=S)N2Cc2ccc3nccn3c2)cc1)c1ccc2c(c1)OCCO2 (stereo not given)	4910
1020	1350	17600	920	510	CS(=O)(=O)c1cccc(-c2ccc(CN3C(=S)SCC3(O)c3ccc(NS(=O)(=O)c4ccc5c(c4)OCCO5)cc3)cn2)c1 (stereo not given)	–
1630	1580	1190	2410	550	Cc1ccccc1S(=O)(=O)Nc1ccc(C2(O)CSC(=S)N2Cc2cccnc2)cc1 (stereo not given)	–
1280	2160	> 20000	1040	620	O=S(=O)(Nc1ccc(C2(O)CSC(=S)N2CCc2cccnc2)cc1)c1ccc2c(c1)OCCO2 (stereo not given)	–
1470	4110	> 20000	1800	770	N#Cc1ccc(S(=O)(=O)Nc2ccc(C3(O)CSC(=S)N3Cc3cccnc3)cc2)cc1 (stereo not given)	–
2960	3260	> 20000	3890	1400	O=[N+]([O-])c1cccc(-c2ccccc2S(=O)(=O)Nc2ccc(C3(O)CSC(=S)N3Cc3cccnc3)cc2)c1 (stereo not given)	–
1650	2400	> 20000	1410	690	O=c1ccc2cc(S(=O)(=O)Nc3ccc(C4(O)CSC(=S)N4Cc4cccnc4)cc3)ccc2o1 (stereo not given)	–
1230	1250	1470	1440	420	O=S(=O)(Nc1ccc(C2(O)CSC(=S)N2Cc2cccnc2)cc1)c1cccs1 (stereo not given)	–
1810	1280	1750	1280	550	O=S(=O)(Nc1ccc(C2(O)CSC(=S)N2Cc2cnc3ccccc3c2)cc1)c1ccc2c(c1)OCCO2 (stereo not given)	–
> 20000	> 20000	> 20000	> 20000	> 20000	O=S(=O)(Nc1ccc(-c2csc(=S)n2Cc2cccnc2)cc1)c1cccc2cccnc12	–
930	930	5950	2620	590	COc1cccc(S(=O)(=O)Nc2ccc(C3(O)CSC(=S)N3Cc3cccnc3)cc2)c1 (stereo not given)	6900

IC50 [1] [nM]	IC50 [2] [nM]	AC50 [3] [nM]	IC50 [4] [nM]	IC50 [5] [nM]	Compound	IC50 [6] [nM]
2700	2810	> 20000	6110	1100	O=S(=O)(Nc1ccc(C2(O)CSC(=S)N2Cc2cccnc2)cc1)c1ccccc1-c1ccccc1 (stereo not given)	–
1750	3870	> 20000	2300	610	O=[N+]([O-])c1ccccc1S(=O)(=O)Nc1ccc(C2(O)CSC(=S)N2Cc2cccnc2)cc1 (stereo not given)	–
1550	2440	7240	3320	1260	O=S(=O)(Cc1ccccc1)Nc1ccc(C2(O)CSC(=S)N2Cc2cccnc2)cc1 (stereo not given)	–
1650	4290	740	1640	710	O=C1CCc2cc(S(=O)(=O)Nc3ccc(C4(O)CSC(=S)N4Cc4cccnc4)cc3)ccc2N1 (stereo not given)	–
1440	990	2960	1700	450	O=S(=O)(Nc1ccc(C2(O)CSC(=S)N2Cc2cccnc2)cc1)c1ccccc1 (stereo not given)	–
7830	4570	–	1370	–	CC(=O)O[C@H]1C(=O)[C@@]2(C)[C@H]([C@H](OC(=O)c3ccccc3)[C@]3(O)C[C@H](OC(=O)[C@H](O)[C@@H](NC(=O)c4ccccc4)c4ccccc4)C(C)=C1C3(C)C)[C@]1(OC(C)=O)CO[C@@H]1C[C@@H]2O [PACLITAXEL]	–
1140	2190	> 20000	4110	480	O=S(=O)(Nc1ccc(C2(O)CSC(=S)N2Cc2cccnc2)cc1)c1cccc(F)c1 (stereo not given)	–
960	1070	4690	1750	480	COc1ccc(S(=O)(=O)Nc2ccc(C3(O)CSC(=S)N3Cc3cccnc3)cc2)cc1 (stereo not given)	8630
1240	8620	> 20000	3450	1330	O=S(=O)(Nc1ccc(C2(O)CSC(=S)N2Cc2cccnc2)cc1)c1ccccc1N1CCOCC1 (stereo not given)	–
2000	1260	1410	1550	760	O=S(=O)(Nc1ccc(C2(O)CSC(=S)N2Cc2cccnc2)cc1)c1c[nH]c2ncccc12 (stereo not given)	–
2470	6150	> 20000	2320	930	CN(c1ccc(C2(O)CSC(=S)N2Cc2cccnc2)cc1)S(=O)(=O)c1cccc2cccnc12 (stereo not given)	–
1450	2680	> 20000	1180	550	O=S(=O)(Nc1ccc(C2(O)CSC(=S)N2Cc2cccnc2)cc1)c1ccccc1F (stereo not given)	–
830	1130	> 20000	740	410	COc1ncccc1CN1C(=S)SCC1(O)c1ccc(NS(=O)(=O)c2ccc3c(c2)OCCO3)cc1 (stereo not given)	10400
2120	1950	> 20000	1840	780	O=C1COc2ccc(S(=O)(=O)Nc3ccc(C4(O)CSC(=S)N4Cc4cccnc4)cc3)cc2N1 (stereo not given)	–
1720	920	2150	850	550	O=S(=O)(Nc1ccc(C2(O)CSC(=S)N2Cc2cnccn2)cc1)c1ccc2c(c1)OCCO2 (stereo not given)	–
1310	1400	> 20000	3500	570	O=S(=O)(Nc1ccc(C2(O)CSC(=S)N2Cc2cccnc2)cc1)c1ccc(F)cc1 (stereo not given)	–
1530	1690	> 20000	2610	630	O=S(=O)(Nc1ccc(C2(O)CSC(=S)N2Cc2cccnc2)cc1)c1cccc2ccccc12 (stereo not given)	–
1220	1310	> 20000	2720	260	O=[N+]([O-])c1ccc(S(=O)(=O)Nc2ccc(C3(O)CSC(=S)N3Cc3cccnc3)cc2)cc1 (stereo not given)	–
510	1530	> 20000	410	340	Cc1ccncc1CN1C(=S)SCC1(O)c1ccc(NS(=O)(=O)c2ccc3c(c2)OCCO3)cc1 (stereo not given)	7210
